The text below walks through data of ChEMBL document CHEMBL4196114 (ACS Med Chem Lett, 2018).

Series [1] is described as follows: Selectivity index, ratio of IC50 for PMA-differentiated human THP1 cells to IC50 for amastigote stage of Leishmania infantum infected in PMA-differentiated human THP1 cells. The note with it: read-out: Ratio IC50. The format is toxicity.
Series [2] has as its system Leishmania infantum. Briefly: Antileishmanial activity against Leishmania infantum MHOM/TN/80/IPT1 promastigotes after 72 hrs by MTT assay. The note with it: MHOM/TN/80/IPT1, 72 h. Type of series: functional, organism-based. Summed up: (§1)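 Promastigotes grown in Schneider's medium with 10% FCS at 22 °C. Assay in RPMI with 10% FCS, 20 mM Hepes and 2 mM glutamine, 5×10⁶ parasites/mL, seven serial dilutions from DMSO stocks, 72 h at 22 °C. MTT added for 3 h, pellet lysed in SDS/DMF, A550 read against 650 nm reference. IC50 given as mean of separate duplicate experiments; amphotericin B as reference.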

The subject of series [3] is Leishmania infantum. Briefly: Antileishmanial activity against Leishmania infantum MHOM/TN/1980/IPT-1 amastigotes infected in Balb/c mouse assessed as reduction in liver parasite load at 100 mg/kg, po administered for 4 days measured post last dose relative to control. Type of series: functional. The arrangement: scale not given: the % may be the effect or the level left. Put shortly: (§2)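 Balb/c mice (18-20 g) inoculated via tail vein with 2×10⁶ semi-purified L. infantum IPT-1 amastigotes. Dosing p.o. (0.1% Tween/0.5% HEC in water, or water) or s.c. (sunflower oil, or water) for 4 or 5 consecutive days from day 9 post-infection.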

Series [4] in a line: Selectivity index, ratio of IC50 for PMA-differentiated human THP1 cells to IC50 for Leishmania infantum MHOM/TN/80/IPT1 promastigotes. The format is toxicity. The note with it: read-out: Ratio IC50.
Series [5] relates to Mus musculus. Briefly: Toxicity in C57Bl/6 mouse assessed as effect on normal behavior at 300 mg/kg, po administered as single dose measured twice daily up to 30 days. Type of series: organism-based. As to conditions: in vivo, 720 h. Put shortly: (§3)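 Healthy female C57Bl/6 mice, groups of four or five, received one oral dose. Compound was first dissolved in DMSO, then suspended in 0.5% hydroxyethylcellulose-0.1% Tween 80. Behaviour and appearance were checked twice daily for 30 days. A dose counted as tolerated if all mice survived 30 days with normal appearance and behaviour.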

Series [6] relates to Leishmania infantum. Briefly: Antileishmanial activity against Leishmania infantum MHOM/TN/1980/IPT-1 amastigotes infected in sc dosed Balb/c mouse assessed as reduction in liver parasite load administered for 4 to 5 days measured post last dose. Type of series: functional, organism-based. Summed up: as §2
The test system of series [7] is Leishmania infantum. In words: Antileishmanial activity against Leishmania infantum MHOM/TN/1980/IPT-1 amastigotes infected in Balb/c mouse assessed as reduction in liver parasite load at 10 mg/kg, sc administered for 4 days measured post last dose relative to control. The arrangement: scale not given: the % may be the effect or the level left. The format is functional. Summed up: (§4)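 Balb/c mice (18-20 g) inoculated via tail vein with 2×10⁶ semi-purified L. infantum IPT-1 amastigotes. Dosing p.o. (0.1% Tween/0.5% HEC in water, or water) or s.c. (sunflower oil, or water) for 4 or 5 consecutive days from day 9 post-infection. On day 13 or 14, liver weight × amastigotes per liver cell gives relative load, expressed versus the untreated control group mean.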

The test system of series [8] is BMDM. In words: Induction of nitric oxide production in IFNgamma-primed mouse BMDM measured after 24 hrs by Griess assay. The format is functional, cell-based.
Series [9] concerns Leishmania infantum. In words: Antileishmanial activity against amastigote stage of Leishmania infantum infected in PMA-differentiated human THP1 cells assessed as inhibition of parasite growth at 0.5 uM after 72 hrs by Giemsa staining based light microscopy relative to control. The note with it: THP-1, 72 h. Type of series: functional. Put shortly:
(§5)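 THP-1 cells at 5×10⁵ cells/mL differentiated with 0.1 μM PMA for 48 h, then infected with metacyclic L. infantum promastigotes (1:10 macrophage:parasite) for 24 h. Washed monolayers exposed to compound for 72 h, methanol-fixed and Giemsa-stained. Percent infected macrophages versus untreated scored by light microscopy, and IC50 derived. Single-concentration values are means of two or three experiments, IC50 of two.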

The test system of series [10] is Leishmania infantum. In words: Antileishmanial activity against amastigote stage of Leishmania infantum infected in PMA-differentiated human THP1 cells assessed as inhibition of parasite growth after 72 hrs by Giemsa staining based light microscopy. The format is functional, organism-based. As to conditions: THP-1, 72 h. Put shortly: as §5
Series [11] relates to Leishmania infantum. Briefly: Antileishmanial activity against Leishmania infantum MHOM/TN/1980/IPT-1 amastigotes infected in po dosed Balb/c mouse assessed as reduction in liver parasite load administered for 4 to 5 days measured post last dose. The format is functional, organism-based. Summed up: as §2
Series [12] relates to Mus musculus. In words: Toxicity in C57Bl/6 mouse assessed as survival at 300 mg/kg, po administered as single dose measured twice daily up to 30 days. The format is organism-based. The note with it: in vivo, 720 h. Put shortly:
as §3

The test system of series [13] is BMDM. In words: Induction of reactive oxygen species production in IFNgamma-primed mouse BMDM measured after 24 hrs by H2DCFDA probe based assay. Type of series: functional, cell-based.
The test system of series [14] is THP-1. In words: Cytotoxicity against PMA-differentiated human THP1 cells after 72 hrs by MTT assay. The format is cell-based. As to conditions: THP-1, 72 h. Summed up:
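THP-1 cells at 5×10⁵ cells/mL, differentiated with 0.1 μM PMA for 48 h, then exposed to serial dilutions for 72 h. Viability read by MTT; IC50 for growth inhibition. Duplicate experiments, mean reported.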

Series [15] concerns Mus musculus. In words: Toxicity in C57Bl/6 mouse assessed as effect on normal appearance at 300 mg/kg, po administered as single dose measured twice daily up to 30 days. Type of series: organism-based. As to conditions: in vivo, 720 h. Summed up: as §3
Series [16] concerns Mus musculus. Briefly: Toxicity in Balb/c mouse infected with Leishmania infantum MHOM/TN/1980/IPT-1 amastigotes assessed as death at 100 mg/kg, administered for 4 days measured on day 10 to 12. Type of series: organism-based. As to conditions: in vivo, 96 h.
The test system of series [17] is Leishmania infantum. In words: Antileishmanial activity against Leishmania infantum MHOM/TN/1980/IPT-1 amastigotes infected in Balb/c mouse assessed as reduction in liver parasite load at 5 mg/kg, sc administered for 5 days measured post last dose relative to control. The format is functional. The arrangement: scale not given: the % may be the effect or the level left. Summed up:
as §4

Series [18] relates to Leishmania tropica. Briefly: Antileishmanial activity against Leishmania tropica MHOM/IT/2012/ISS3130 promastigotes after 72 hrs by MTT assay. The format is functional, organism-based. As to conditions: MHOM/IT/2012/ISS3130, 72 h. Put shortly:
as §1

Series [19] relates to Leishmania infantum. Briefly: Antileishmanial activity against Leishmania infantum MHOM/TN/1980/IPT-1 amastigotes infected in Balb/c mouse assessed as reduction in liver parasite load at 60 mg/kg, po administered for 4 days measured post last dose relative to control. The format is functional. The arrangement: scale not given: the % may be the effect or the level left. Summed up: as §4

The nature of series [20]: Selectivity index, ratio of IC50 for PMA-differentiated human THP1 cells to IC50 for Leishmania tropica MHOM/IT/2012/ISS3130 promastigotes. Type of series: toxicity. As to conditions: read-out: Ratio IC50.

`Cl.Cl.Cl.Cl.Clc1ccc2c(NCCCN3CCN(CCCNCCC45CC6CC(CC(C6)C4)C5)CC3)ccnc2c1`: the selectivity ratio in series [1] is 3.22; in series [4], 1.9; in [20], 2. Also, the 50% inhibitory concentration (IC50) in series [2] is 520 nM; in series [10], 310 nM; in series [14], 1000 nM; in [18] it was 510 nM. The Activity is 100% in series [3]; “Non-Toxic” in series [5]; “Dose-dependent effect” in [6]; 81% in series [7]; “Dose-dependent effect” in [8]; “Dose-dependent effect” in [11]. Besides, the Activity entry in series [12] is “Non-Toxic”; in series [13] it was “Dose-dependent effect”; in [15], “Non-Toxic”; in series [16], “Toxic”; in series [17] it was 57%; in [19], 96%. For the same compound, the inhibition at 0.5 µM in series [9] was 72.2%.
Consider `Fc1ccc2scc(-c3ccc(CNCCCCNc4ccnc5ccccc45)cc3)c2c1`, for which the selectivity ratio in series [1] came out at 3.61; in [4], 1.9; in [20], 2.3. The IC50 amounted to 1240 nM in series [2], 650 nM in [10], 2350 nM in [14] and 1020 nM in series [18]. Also, in series [9], the inhibition at 0.5 µM came out at 42.7%. Moreover, the Activity result in series [12] is reported as “Toxic”.
In the case of `C[C@@H]1[C@H](O)[C@@H](C)/C=C/C=C/C=C/C=C/C=C/C=C/C=C/[C@H](O[C@@H]2O[C@H](C)[C@@H](O)[C@H](N)[C@@H]2O)C[C@@H]2O[C@](O)(C[C@@H](O)C[C@@H](O)[C@H](O)CC[C@@H](O)C[C@@H](O)CC(=O)O[C@H]1C)C[C@H](O)[C@H]2C(=O)O` [AMPHOTERICIN B], the selectivity ratio in series [1] is > 51.4; in series [4] it was > 83.1; in series [20], > 77.1. Moreover, the IC50 in series [2] is 130 nM; in [10] it was 210 nM; in series [14] it was > 10800 nM; in series [18], 140 nM. Further, in [9], the inhibition at 0.5 µM was 95.5%.
